# MrgX1 PAM: human MrgX1 positive allosteric modulation, primary screen; AID 588675; Q96LB2; 310,000 compounds, 0.63% hits; B-score at 10 µM; MrgX1-HEK293, Fluo-4 calcium flux, FDSS; stronger effect = higher value;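 active = plate-corrected calcium response at least 3 library SD above typical, normal starting fluorescence, not activating the receptor alone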;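 also: compound read alongside a low EC10 to EC30 dose of BAM8-22 agonist; peak minus trough fluorescence over baseline measured at the second addition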
# Target sequence (Q96LB2 whole entry, looked up): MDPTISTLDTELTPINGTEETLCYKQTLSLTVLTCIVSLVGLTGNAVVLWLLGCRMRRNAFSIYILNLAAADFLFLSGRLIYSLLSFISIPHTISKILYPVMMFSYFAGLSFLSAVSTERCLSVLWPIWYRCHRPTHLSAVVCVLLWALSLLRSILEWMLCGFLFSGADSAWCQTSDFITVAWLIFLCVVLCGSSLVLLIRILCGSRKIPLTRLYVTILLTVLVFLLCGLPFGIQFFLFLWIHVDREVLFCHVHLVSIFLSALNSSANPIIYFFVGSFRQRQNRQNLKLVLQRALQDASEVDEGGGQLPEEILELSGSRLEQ
# MrgX1 antagonist: blocks BAM8-22 activation of human MrgX1 receptor | MRGX1-HEK293 calcium flux, Fluo-4, BAM8-22 antagonism; stronger effect = lower value | B-score at 10 µM | 310,000 compounds, 1.3% hits;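 active = calcium-response B-score plate-corrected more than 3 library SD below zero, starting fluorescence within 5 deviations, no agonist response on first addition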;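 also: peak minus trough fluorescence over baseline after final BAM8-22 challenge near maximal dose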
# MrgX1 ag: agonists of human MrgX1 receptor. Q96LB2. MrgX1-HEK293 cells, Fluo-4 calcium fluorescence, agonist mode; stronger effect = higher value. B-score at 10 µM. 310,000 compounds, 0.44% hits. AID 588627;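 active = calcium response B-score plate-corrected fluorescence ratio at least 3 library SD, with starting fluorescence B-score inside 5 SD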
#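 Test system: HEK293 cells stably expressing human MrgX1 receptor; Input: fifteen thousand cells per well; Dosing: compound delivered in addition one of three; Schedule: overnight seeding, then 1 h dark dye loading; Technique: Fluo-4 NW calcium fluorescence; Measure: B-scored fluorescence response ratio; Controls: positive and negative controls per plate.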
# RGS4 act: RGS4 potentiation or activation; B-score at 10 µM; HEK293 M3R/inducible RGS4, carbachol calcium flux Fluo4; stronger effect = lower value; 310,000 compounds, 0.92% hits;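 active = B-score of the integrated calcium signal more than 4 SD below the library mean, with starting fluorescence not abnormally high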;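 also: negative B-score means reduced calcium response which marks RGS4 activation or potentiation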
#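 Assay system: Inducible-RGS4 HEK293 cells carrying M3 receptor | Schedule: Compound preincubation 20 min at room temperature before agonist | Signal: Kinetic calcium fluorescence imaging with Fluo4-AM dye, 2 µM | Read-out basis: B score from integrated fluorescence ratio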
# RGS4 block: human RGS4 inhibition | P49798 | HEK293 M3R/RGS4 inducible, Fluo-4 calcium flux; stronger effect = higher value; triggered by carbachol at its EC20 | B-score at 10 µM | 310,000 compounds, 0.45% hits;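 active = B-score, a plate-corrected calcium signal, over three deviations above library mean, with baseline fluorescence within five deviations of library mean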;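 also: RGS4 expression induced by doxycycline in cells with stable M3 receptor; B-score is computed from the integrated fluorescence ratio over baseline after carbachol; higher B-score means a larger calcium signal and so more RGS4 inhibition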
# Target sequence (P49798 whole entry, looked up): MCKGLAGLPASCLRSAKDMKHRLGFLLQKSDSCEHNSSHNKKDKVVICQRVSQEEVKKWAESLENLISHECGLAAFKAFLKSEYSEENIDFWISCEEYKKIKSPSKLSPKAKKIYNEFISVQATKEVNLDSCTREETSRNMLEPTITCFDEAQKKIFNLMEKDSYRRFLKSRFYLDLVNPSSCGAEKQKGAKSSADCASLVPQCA
# The depositor's hits bear a star; i = inactive; x = not tested or not shown. Only some compounds are listed: those with a hit (about 3.5% of all), similar ones and a draw of the others.
SMILES,MrgX1 PAM,MrgX1 antagonist,MrgX1 ag,RGS4 act,RGS4 block
CN(C(=O)CNC(=O)c1ccc(Br)o1)C1CCCCC1,i,i,i,i,i
O=C(COC(=O)c1ccc2c(=O)n3c(nc2c1)CCC3)Nc1ccc(OC(F)F)cc1,i,i,i,i,i
COc1ccc(/C=C2\SC(=O)NC2=S)cc1OC,i,i,63*,i,i
COc1cccc(C(=O)Oc2cc(C)[nH]c(=O)c2[N+](=O)[O-])c1OC,i,-4.8*,i,i,i
Fc1cccc(Cl)c1/C=N/n1c(-c2cccnc2)n[nH]c1=S,i,i,i,i,i
Cc1ccc(S(C)(=O)=NS(=O)(=O)c2cccc3nsnc23)cc1 (stereo not drawn),i,i,i,i,i
CO/N=C/C(=N\Nc1cc(OC)cc(OC)c1)C(=O)c1ccccc1,i,-5.4*,i,i,i
O=C(CCN1CCN(C/C=C/c2ccccc2)CC1)Nc1ccccc1,i,i,i,i,i
CCCCN1C2=C(C(=O)CC(C)(C)C2)C(c2ccccc2)C2=C1c1ccccc1C2=O (stereo not drawn),i,i,i,i,i
c1ccc(-c2ccccc2OCCCCN2CCCCCC2)cc1,i,i,i,-7*,i
O=C(Nc1ccccc1)NN(C(=O)CCl)c1ccccc1,i,i,i,i,i
CCOc1cccc(N(C(=O)CNC(=O)c2ccco2)C(C(=O)NCC2CCCO2)c2ccccc2)c1 (stereo not drawn),i,i,i,i,i
CCOC(=O)C1CCCN(CC(=O)Nc2cccc(C(C)=O)c2)C1 (stereo not drawn),i,i,i,i,i
COc1ccc(CC(=O)Nc2cccc(-c3nnc(-c4ccc(C)cc4)o3)c2)cc1OC,i,i,i,-10*,i
COc1ccc2nc(NC(=O)C3CCCO3)sc2c1 (stereo not drawn),i,i,i,i,i
C=CCNC(=O)c1sccc1Oc1ccc(F)cc1[N+](=O)[O-],i,i,i,i,i
Cc1cc(C)nc(N/N=C/C2=C(N3CCOCC3)C(=C\c3ccc(Cl)cc3)/CC2)n1,i,i,i,i,i
CC1(C)CC(=O)C2=C(C1)OC(N)=C(C#N)C2c1ccoc1 (stereo not drawn),i,i,i,i,i
O=[N+]([O-])c1cc(C(F)(F)F)ccc1NCCCCNS(=O)(=O)c1ccc(Cl)cc1,i,i,i,i,i
Cc1ccccc1S(=O)(=O)Cc1ccc(C(=O)N2CCN(c3ccccc3F)CC2)o1,i,i,i,i,i
CN1CCN(c2ccc(S(=O)(=O)N3CCOCC3)cc2)CC1,i,i,i,i,i
O=C(NC(=S)NC1CC1)c1cccnc1,i,-4.7*,i,i,i
COc1ccccc1/C=C/C=N/NC(=O)CCn1nnc2ccccc21,i,i,i,i,i
CN1CCc2c(sc3c2C(=O)NC(c2cccc(OC(=O)c4cccs4)c2)N3)C1 (stereo not drawn),i,i,i,i,i
COc1ccc(NC(=O)c2ccc(F)c(F)c2)c2ccccc12,i,i,i,i,i
SMILES,MrgX1 PAM,MrgX1 antagonist,MrgX1 ag,RGS4 act,RGS4 block
COC(=O)C1CSC(C(=O)OC)N1C(=O)Nc1ccccc1 (stereo not drawn),i,i,i,i,i
CCCc1nc2ccc(NC(=O)c3ccco3)cc2c(=O)n1Cc1ccc(Cl)cc1,i,-6.7*,i,i,i
C=CS(=O)(=O)c1sc(Cl)c(N2CCOCC2)c1[N+](=O)[O-],x,x,x,-11*,i
COC(=O)c1ccc(OC)c(CSc2nnc(COc3ccccc3)o2)c1,i,i,i,i,i
C#CCOCCOCCOCCNc1nc(N2CCN(C(=O)CCCCCCCCCCNC(=O)[C@H](CCCCN)n3cc(C[C@@H](C)CC)nn3)CC2)nc(N2CCN(C(=O)CCCCCCCCCCNC(=O)[C@H](CCCCN)n3cc(C[C@@H](C)CC)nn3)CC2)n1,i,i,89*,x,x
Cc1ncc(C[n+]2csc(CCOC(=O)C34CC5CC(CC(C5)C3)C4)c2C)c(N)n1,i,i,i,i,i
N#C/C(=C\c1ccc(Sc2nc3ccccc3[nH]2)o1)c1ccccc1,i,-4.8*,i,i,i
O=C1C(Cl)=C(Nc2ccc3cn[nH]c3c2)C(=O)c2ccccc21,i,-9.6*,i,i,i
CCOc1ccc(NC(=O)CSc2nnc(-c3ccncc3)n2CC2CCCO2)cc1 (stereo not drawn),i,-6.7*,i,i,i
CCN1C(=O)/C(=C2\SC(=S)N(NC(=O)c3ccccc3O)C2=O)c2ccccc21,15*,i,i,i,i
COc1ccc(/C=C2\OC(=S)N(C)C2=O)cc1,i,i,i,i,i
CC1CCN(c2ccccc2NC(=S)NC(=O)C(C)(C)C)CC1,i,i,i,i,i
O=C(CN(Cc1ccccc1)S(=O)(=O)c1ccc2c(c1)OCCO2)N/N=C/c1ccc(F)cc1,i,i,i,i,i
N#CC1=C(N)OC2=C(CC/C2=C\c2ccccc2)C1c1ccccc1 (stereo not drawn),i,i,140*,i,i
C#CCOCCOCCOCCNc1nc(N2CCN(C(=O)CCCCCCCCCCNC(=O)Cn3cc(C[C@@H](C)O)nn3)CC2)nc(N2CCN(C(=O)CCCCCCCCCCNC(=O)[C@@H]([C@H](C)CC)n3cc(CCCCCN)nn3)CC2)n1,6.9*,i,i,x,x
CCCNC(=O)CN(c1cccc(F)c1)S(C)(=O)=O,i,i,i,i,i
COc1ccc(NC(=O)c2cc(S(=O)(=O)N3CCOCC3)ccc2N2CCOCC2)cc1,i,i,i,i,i
O=C(NCc1ccco1)c1cc2c(s1)CCCCC2,i,i,i,-7.1*,i
Cc1ccc(S(=O)(=O)N2CCC(C(=O)OCC(=O)Nc3cc(S(C)(=O)=O)ccc3Cl)CC2)cc1C,i,i,i,i,i
CCc1cc(C(=O)OCC(=O)N2CCC(c3ccccc3)=N2)sc1C,i,i,i,-7.2*,i
CSC1=C(C#N)C(c2ccccc2Cl)C2=C(N1)c1ccccc1C2=O (stereo not drawn),i,i,32*,i,i
Cc1ccc2nc(/C(C#N)=C/c3ccc(O)c(O)c3)[nH]c2c1,i,i,35*,i,i
Cc1cccc(NC(=O)CSc2nc(C)c(Cc3ccccc3)c(=O)[nH]2)c1C,i,i,i,i,i
Cc1ccc(C(=O)NC(=S)NNC(=O)c2ccc([N+](=O)[O-])cc2)cc1,i,i,40*,i,i
O=C1S/C(=C\c2ccc(N3CCOCC3)o2)C(=O)N1Cc1ccc(F)cc1,i,i,i,x,x
